Rows were chosen to be rich in hits. Some 2% of all compounds tested hit in one or more screens of this group.
ARFGAP1 inh: inhibits rat ARF GTPase activating protein 1 | Arfgap1-stimulated ARF1 GTP hydrolysis, GDP FP detection | Q62848 | inhibition, % at 16.5 µM | AID 651572 | 0.26% of 360,000 active;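 active = inhibition above a per-plate limit, mean inhibition of low control wells plus 3 SD, cut at about 25% in these data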;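 note: 0% = DMSO wells with enzyme and 100% = wells lacking Arfgap1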
Target sequence (Q62848 1-136 limits assumed): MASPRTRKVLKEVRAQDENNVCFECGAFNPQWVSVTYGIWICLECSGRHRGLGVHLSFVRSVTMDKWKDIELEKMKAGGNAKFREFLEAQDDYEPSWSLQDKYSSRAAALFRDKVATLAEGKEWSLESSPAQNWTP
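Assay system: purified rat His6-Arfgap1 residues 1-136 (GAP domain); Reagent: human Δ17 ARF1 bound to GTP; Dosing: 16.5 µM single point, 1.26% DMSO; Times: GTP hydrolysis reaction 2 h at 25 °C; Signal: FP, GDP Alexa 633 tracer displaced from anti-GDP antibody, 620/688 nm; Measure: % inhibition from polarization.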
ASAP1 inh: blocks human ASAP1-stimulated Arf1 GTP hydrolysis; Q9ULH1; GDP FP detection; inhibition, % at 16.5 µM; 0.19% of 360,000 active; AID 624377;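 note: 0% = vehicle with enzyme and substrate and 100% = no enzyme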
Target sequence (Q9ULH1 325-724 limits assumed): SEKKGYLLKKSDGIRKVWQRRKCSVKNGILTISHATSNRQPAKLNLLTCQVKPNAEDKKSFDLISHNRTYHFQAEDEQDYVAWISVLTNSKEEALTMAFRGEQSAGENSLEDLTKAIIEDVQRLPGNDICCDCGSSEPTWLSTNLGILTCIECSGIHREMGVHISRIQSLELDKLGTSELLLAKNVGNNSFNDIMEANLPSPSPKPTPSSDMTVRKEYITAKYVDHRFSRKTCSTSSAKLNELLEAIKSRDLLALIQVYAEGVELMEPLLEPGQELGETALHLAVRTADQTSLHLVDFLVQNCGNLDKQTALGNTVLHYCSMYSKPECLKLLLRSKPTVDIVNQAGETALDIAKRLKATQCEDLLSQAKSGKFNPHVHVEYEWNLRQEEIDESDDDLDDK
TDP2 absorb: blocks human TDP2 phosphodiesterase activity. AID 720702. recombinant TDP2, T5PNP hydrolysis, p-nitrophenol absorbance 415 nm. O95551. 0.34% of 370,000 active. inhibition, % at 12.8 µM;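 active = inhibition above the mean of all tested compounds plus 3 SD, set per campaign, cut at about 25% in these data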;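 note: 0% = DMSO with enzyme and 100% = buffer with substrate but no TDP2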
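System – recombinant human TDP2 · Quantity – TDP2 enzyme at 120 nM final · Doses – single concentration, 12.8 µM nominal, with 1% DMSO · Incubation – 2 h at 37 °C · Measured by – epi absorbance of p-nitrophenol freed from T5PNP by hydrolysis · Read-out – % inhibition relative to enzyme-containing and enzyme-free wells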
UHRF1 binding: blocks human UHRF1 binding to methylated DNA; Q96T88; UHRF1 binding to methylated oligo, TR-FRET; inhibition, % at 4.4 µM; 0.75% of 370,000 active; in the data active = inhibition above about 21%;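 note: UHRF1 SRA domain binding a hemimethylated CpG hairpin DNA probe; 0% = median of test compound wells and 100% = reference inhibitor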
LEDGF integ inh: blocks HIV-1 LEDGF/p75-dependent DNA integration. TR-FRET IN-LEDGF/p75 DNA integration, Eu/Cy5. inhibition, % at 3.7 µM. 0.64% of 370,000 active. AID 743269;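 active = inhibition above the screen-wide mean plus 3 SD, cut at about 13% in these data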;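 note: signal is the Cy5 over europium emission ratio at 671 and 618 nm; 0% = plate median of compound wells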
MBD2 inh: inhibitors of human MBD2 binding to methylated oligonucleotide | inhibition, % at 4.4 µM | 0.31% of 370,000 active | TR-FRET | Q9UBB5 | AID 686964; in the data active = inhibition above about 13%
TDP2 confirm: human TDP2 inhibition, confirmation | shares compounds with TDP2 absorb | recombinant human TDP2, absorbance read-out | inhibition, % at 12.8 µM | 22% of 1,100 active | AID 743263;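 note: 0% = vehicle with enzyme and 100% = no enzyme buffer only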
An asterisk follows results filed as active; nt = no result shown. Cut-off read from the data, not from the text of the source, unless noted: active = inhibition above about 25%; inactive = the rest.

SMILES	ARFGAP1 inh	ASAP1 inh	TDP2 absorb	UHRF1 binding	LEDGF integ inh	MBD2 inh	TDP2 confirm
Cc1cc(=O)n(CCCc2ccccc2)[nH]1	-2.7	7.2	37.3*	-6.0	0.6	-4.7	5.9
S=C(Nc1ccc2nsnc2c1)N1CCCCCC1	10.9	17.6	62.0*	-3.5	4.6	-3.3	68.1*
CCN(CC)S(=O)(=O)c1ccc2oc(SCC(=O)Nc3cc(C)on3)nc2c1	2.7	-5.7	41.0*	-1.1	-1.8	-2.9	-5.1
O=C(N/N=C/c1cccs1)c1ccccn1	5.3	-5.0	-9.8	-4.7	-7.5	-0.4	nt
O=C(CN1C(=O)CCS(=O)(=O)c2ccccc21)NCCc1ccccc1	2.8	-6.5	26.4*	-4.1	-2.7	3.4	10.0
CN(C)CCNc1cccc2sc3ccc(O)cc3c(=O)c12	3.3	6.0	5.2	-5.8	-1.4	4.2	nt
Cc1cc(C)c(C#N)c(N2CCN(c3ccc(F)cc3)CC2)n1	7.0	-15.9	35.7*	5.2	0.7	6.8	2.7
N=c1c2c(-c3ccccc3)c(-c3ccccc3)n(CCc3ccccc3)c2ncn1CCO	nt	nt	4.5	-0.5	-1.8	3.9	nt
Nc1ccc(C#Cc2ccc3c(=O)c4ccccc4oc3c2)cc1	5.2	-4.2	26.9*	23.1*	9.2	12.2	-3.4
CCCC(=O)NC1=C(Cl)C(=O)c2ccccc2C1=O	17.1	20.2	26.4*	-9.3	3.8	-14.3	52.5*
CCn1c(COc2ccc(C)cc2)nnc1SCC(=O)c1ccc(-c2ccccc2)cc1	nt	nt	-2.1	1.0	4.4	3.1	nt
Cc1cnc(CNC(=O)CC2C(=O)NCCN2Cc2cccc(F)c2F)cn1 (centres undefined)	-0.3	-1.1	25.1*	0.2	1.4	-0.4	-3.1
C=CCN1[C@@H](CC(C)C)COc2cccc(N3CCCC3)c2S1(=O)=O	nt	nt	2.8	2.2	-1.8	0.4	nt
COCCN1C=C2C(=O)C(C)(OC(=O)C3CCCC3)C(=O)C(c3ccccc3)=C2C=C1CCCC(=O)OC (centres undefined)	2.9	7.5	30.2*	-1.4	0.1	1.8	22.1
CC(C)CC(=O)N1CCN(Cc2ccc(C(F)(F)F)cc2)CC1	-15.9	10.4	30.3*	-0.1	-1.4	2.5	11.5
Cc1ccc(NC(=O)C2CCN(C(=O)[C@@H]3Cc4ccccc4CN3)CC2)c(C)c1	3.5	-10.0	25.4*	8.6	0.9	4.8	1.6
COc1ccc2c(c1)Sc1ccc(Cl)cc1N2	nt	nt	-7.1	8.7	-0.9	-2.8	nt
CCCCn1c(NC(C)=O)c(C#N)c2nc3ccccc3nc21	-0.5	-4.7	0.5	-7.1	-0.4	-6.4	nt
Cc1ccc2c(c1)C1CS(=O)(=O)N(CC(C)C)CN1C2 (centres undefined)	nt	nt	-4.8	-2.4	0.7	-6.0	nt
CC1(C(=O)OCC(=O)Nc2cccc(S(=O)(=O)NC3=NCCCCC3)c2)CC1(Cl)Cl (centres undefined)	-4.0	-2.1	26.9*	-3.8	-5.2	3.0	2.8
CCN(CC)C(=O)CC[C@H]1CC[C@]2(CCCN(Cc3ccc(N(C)C)cc3)C2)O1	nt	nt	5.3	-1.8	-4.6	1.4	nt
COC(=O)[C@]12C[C@H](CC(=O)N3CCCC3)C(=O)N(Cc3cccc4ccccc34)C1=C[C@H](C(C)C)O[C@@H]2C1CC1	nt	nt	-6.0	-0.5	-6.4	-0.7	nt
Cc1nc2ccc(C(=O)OCc3nnc(-c4ccccc4)o3)cc2nc1C	-2.4	-3.9	24.6*	-1.9	0.0	-6.5	9.1
C[C@H]1[C@H](N(Cc2cccs2)Cc2cccs2)CC[C@@]23CCCN2C(=O)CCC[C@@H]13	nt	nt	-8.7	-1.9	1.3	-4.2	nt
COc1cccc(NC(=O)c2cccc(C(=O)Nc3cccc(OC)c3)n2)c1	-4.5	3.6	24.8*	-1.8	1.2	1.7	-6.3
SMILES	ARFGAP1 inh	ASAP1 inh	TDP2 absorb	UHRF1 binding	LEDGF integ inh	MBD2 inh	TDP2 confirm
COc1ccc(NC(=S)N2CCC(NC(=O)c3cccc(C)c3)CC2)cc1	-5.6	-5.5	29.3*	-5.0	-2.6	2.9	3.4
O=C(NCCc1c[nH]c2ccccc12)[C@H](Cc1c[nH]c2ccccc12)NC1(C(=O)NC2CCCCC2)CCCCCCC1	nt	nt	-4.6	16.4	7.2	11.2	nt
CCOc1ccc(NC2=C(OC)C(=O)c3ccccc3C2=O)cc1	8.8	13.7	26.4*	-7.5	6.3	-17.9	22.2
Nc1cc2nn(-c3ccccc3)nc2cc1Cl	3.6	4.4	69.9*	-0.4	48.1*	-11.6	46.7*
Cc1ccccc1N1CCN(C2CCCN(C(=O)CCC(=O)N(C)C)C2)CC1 (centres undefined)	4.9	4.0	-16.2	-3.3	0.8	-1.3	nt
CSCCCNC(=O)c1cn(C(C)c2ccccc2)nn1 (centres undefined)	nt	nt	-6.4	0.2	-0.5	1.6	nt
CN(CC(=O)Nc1ccccc1Cl)C(=O)COC(=O)c1ccc([N+](=O)[O-])s1	-3.2	1.3	29.6*	-2.1	10.0	-1.7	18.9
CC(C)CC(=O)N1CCN(Cc2ccc(Cl)cc2)CC1	9.0	4.1	26.2*	-1.7	1.4	-2.3	1.2
CCCC(=O)N1CCC(C(=O)NC2CCCc3ccccc32)CC1 (centres undefined)	nt	nt	-0.9	-0.3	9.7	2.7	nt
Nc1ccc2nn(-c3ccccc3)nc2c1	9.9	12.0	26.9*	-1.4	9.7	3.2	12.9
CS(=O)(=O)N[C@@H]1C[C@@H]2O[C@@H](CO)CC[C@@H]2O[C@@H]1CCc1ccc(/C=C/c2ccccc2)cc1	nt	nt	6.1	1.2	-1.4	2.0	nt
O=C(OCc1ccccc1)[C@H](Cc1ccccc1)NC(=O)[C@@H]1CC=C[C@@H]2CCN(C3CCCCC3)C(=O)[C@@H]21	nt	nt	-2.7	-1.1	-1.2	2.5	nt
CCc1cccc(NC(=O)c2sc3nc4n(c(=O)c3c2C)CCC4)c1	-5.3	6.8	54.7*	0.3	-1.8	1.9	8.7
COc1ccc(NC(=O)C2CCN(C(=O)[C@@H]3Cc4ccccc4CN3)CC2)cc1	4.8	-1.1	27.9*	0.7	-1.1	-4.6	2.0
CC(C)Cn1cnc2c(c1=N)C(c1ccccc1)C1=C(CC(C)(C)CC1=O)O2 (centres undefined)	4.5	4.4	-4.9	-0.2	-1.4	-2.7	nt
COCCNC(=S)Nc1ccc2nsnc2c1	17.8	20.9	73.9*	4.8	11.2	-5.8	1.6
CCOC(=O)C(=O)N1CCC(C(=O)NC2CCCc3ccccc32)CC1 (centres undefined)	nt	nt	4.0	-0.8	0.9	-0.8	nt
CCOC(=O)C1CCN(Cc2nc3ccc([N+](=O)[O-])cc3c(=O)n2-c2ccc(OC)cc2OC)CC1	13.3	15.7	-1.5	-1.8	3.1	-2.5	nt
C=CCN1C=C2C(=O)C(C)(OC(=O)c3cccs3)C(=O)C=C2C=C1CCCC(=O)OC (centres undefined)	0.1	9.8	25.9*	-1.8	-1.7	-8.7	4.5

Compound activity from PubChem.
